Results: ChEMBL document CHEMBL4257542, “Design, synthesis, and evaluation of bitopic arylpiperazine-phthalimides as selective dopamine D3 receptor agonists” (Medchemcomm, 2018)
Where “and” joins values, the source holds several entries; their conditions need not be identical. Equal entries are not always repeated.

Columns and labels:
D(2) dopamine receptor [1] = target: T1, D(2) dopamine receptor (Homo sapiens, UniProt P14416); experiment: Displacement of [3H]-sulpiride from human D2 receptor expressed in HEK293 cells at 100 nM after 150 mins by liquid scintillation counting method relative to control; assay type: cell-based
T1 sequence (P14416 whole entry): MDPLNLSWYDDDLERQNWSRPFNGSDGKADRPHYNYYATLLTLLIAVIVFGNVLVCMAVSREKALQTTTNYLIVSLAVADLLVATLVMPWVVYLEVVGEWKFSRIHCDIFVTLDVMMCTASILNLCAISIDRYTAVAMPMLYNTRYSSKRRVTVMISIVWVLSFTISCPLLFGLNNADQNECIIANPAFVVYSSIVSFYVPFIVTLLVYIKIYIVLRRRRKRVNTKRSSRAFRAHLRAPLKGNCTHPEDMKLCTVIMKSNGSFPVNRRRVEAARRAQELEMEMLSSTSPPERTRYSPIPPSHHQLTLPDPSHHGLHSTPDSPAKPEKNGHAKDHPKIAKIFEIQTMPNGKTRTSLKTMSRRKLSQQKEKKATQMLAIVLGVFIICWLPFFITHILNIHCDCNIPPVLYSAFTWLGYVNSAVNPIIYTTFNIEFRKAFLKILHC

Homo sapiens = species: Homo sapiens; experiment: Selectivity ratio of Ki for human D2 receptor expressed in HEK293 cells to Ki for human D3 receptor expressed in HEK293 cells; assay type: cell-based
D(3) dopamine receptor [2] = target: T2, D(3) dopamine receptor (Homo sapiens, UniProt P35462); experiment: Displacement of [3H]-sulpiride from human D3 receptor expressed in HEK293 cells after 150 mins by liquid scintillation counting method; assay type: cell-based
T2 sequence (P35462 whole entry): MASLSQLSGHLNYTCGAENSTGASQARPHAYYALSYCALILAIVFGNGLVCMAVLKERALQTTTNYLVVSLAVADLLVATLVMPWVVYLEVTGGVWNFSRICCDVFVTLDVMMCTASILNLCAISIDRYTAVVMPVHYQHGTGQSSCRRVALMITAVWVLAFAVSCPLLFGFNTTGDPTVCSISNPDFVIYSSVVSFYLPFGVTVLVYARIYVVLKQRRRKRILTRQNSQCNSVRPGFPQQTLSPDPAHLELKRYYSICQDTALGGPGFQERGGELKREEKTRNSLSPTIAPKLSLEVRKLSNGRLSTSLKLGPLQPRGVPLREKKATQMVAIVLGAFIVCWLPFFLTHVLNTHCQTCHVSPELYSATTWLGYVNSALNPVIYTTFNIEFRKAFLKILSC

D(2) dopamine receptor [3] = target: T1, D(2) dopamine receptor; experiment: Displacement of [3H]-sulpiride from human D2 receptor expressed in HEK293 cells after 150 mins by liquid scintillation counting method; assay type: cell-based
Outline: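 HEK 293 cells transfected with D2R plasmid, cultured in MEM without then with fetal bovine serum (4 h, 24 h). Seeded overnight, then intact cells incubated with [3H]-sulpiride (2.2 nM) plus compounds for 150 min at 4 °C. Cells were rinsed in ice-cold MEM, lysed in 1% SDS, and counted by liquid scintillation. IC50 from nonlinear dose-response fit; Ki by Cheng-Prusoff.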

D(3) dopamine receptor [4] = target: T2, D(3) dopamine receptor; experiment: Potency index, ratio of N-(4-(4-(2,4-dichlorophenyl)piperazin-1-yl)butyl)-1H-indole-2-carboxamide hydrochloride Ki to compound Ki for displacement of [3H]-sulpiride from human D3 receptor expressed in HEK293 cells; assay type: cell-based
D(3) dopamine receptor [5] = target: T2, D(3) dopamine receptor; experiment: Agonist activity at human D3 receptor expressed in HEK293 cells assessed as inhibition of forskolin-induced cAMP accumulation after 4 hrs by luciferase reporter gene assay; assay type: functional, cell-based
D(3) dopamine receptor [6] = target: T2, D(3) dopamine receptor; experiment: Potency index, ratio of quinpirole EC50 to compound EC50 for agonist activity at human D3 receptor expressed in HEK293 cells; assay type: functional, cell-based
D(2) dopamine receptor [7] = target: T1, D(2) dopamine receptor; experiment: Displacement of [3H]-sulpiride from human D2 receptor expressed in HEK293 cells at 30 uM after 150 mins by liquid scintillation counting method relative to control; assay type: cell-based
Outline: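 HEK 293 cells transiently transfected with D2R plasmid, kept in serum-free MEM for 4 h and then serum-containing MEM for 24 h, seeded and left overnight. Whole cells were incubated with 2.2 nM [3H]-sulpiride plus test compound for 150 min at 4 °C, rinsed with ice-cold MEM, and lysed in 1% SDS. Bound radioactivity was read by liquid scintillation counting.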

Row | inhibition (D(2) dopamine receptor [1]) | Compound | other results
1 | 92.2% | COc1ccccc1C1CCN(CCCCN2C(=O)c3ccccc3C2=O)CC1 | 
2 |  | O=C(CCCCN1CCN(c2ccccc2F)CC1)Nc1nc2ccccc2s1 | Ratio Ki (Homo sapiens): 45
3 | 17.7% | O=C1c2ccccc2C(=O)N1CCCCN1CCN(c2cccc(F)c2F)CC1 | Ki (D(3) dopamine receptor [2]): 19.3 nM; Ratio Ki (Homo sapiens): 112; Ki (D(2) dopamine receptor [3]): 2160 nM; Ratio Ki (D(3) dopamine receptor [4]): 21; EC50 (D(3) dopamine receptor [5]): 0.00048 nM; Ratio EC50 (D(3) dopamine receptor [6]): 199 to 200
4 | 64.8% | O=C1c2ccccc2C(=O)N1CCCCN1CCN(c2cccc(Cl)c2)CC1 | 
5 | 56.1% | O=C1c2ccccc2C(=O)N1CCCCN1CCC(n2c(=O)[nH]c3cc(Cl)ccc32)CC1 | 
6 | 37.9% and 44% | O=C1c2ccccc2C(=O)N1CCCCN1CCN(c2cccc(C(F)(F)F)c2)CC1 | 
7 | -4.7% | O=C1c2ccccc2C(=O)N1CCCCN1CCN(c2cc(C(F)(F)F)ccc2F)CC1 | 
8 | 22.7% | O=C(NCCCCN1CCN(c2ccc(Cl)cc2Cl)CC1)c1cc2ccccc2[nH]1 | Ki (D(2) dopamine receptor [3]): > 23900 nM; inhibition (D(2) dopamine receptor [7]): < 50%
9 | 31.8% | O=C1c2ccccc2C(=O)N1CCCCN1CCN(c2ccccc2F)CC1 | 
10 | 4.8% | O=C1c2ccccc2C(=O)N1CCCCN1CCN(c2ccc(F)cc2F)CC1 | 
11 | 2.8% | O=C1c2ccccc2C(=O)N1CCCCN1CCN(c2ccc(Cl)cc2F)CC1 | 
12 | 92.2% | CCN1CCCC1CNC(=O)c1cc(S(N)(=O)=O)ccc1OC (configuration not stated) | 
13 |  | O=C(CCCCN1CCN(c2ccc(Cl)cc2Cl)CC1)Nc1nc2ccccc2s1 | Ratio Ki (Homo sapiens): 63.8
14 | 28.7% | O=C1c2ccccc2C(=O)N1CCCCN1CCN(c2ccccc2Cl)CC1 | 
15 | 70.3% | O=C1c2ccccc2C(=O)N1CCCCN1CCN(c2cccc(Cl)c2Cl)CC1 | 
16 | 30.2% | O=C1c2ccccc2C(=O)N1CCCCN1CCN(c2ccc(Cl)cc2Cl)CC1 | 
17 |  | O=C(NCCCCN1CCN(c2cccc(Cl)c2Cl)CC1)c1cc2ccccc2[nH]1 | EC50 (D(3) dopamine receptor [5]): 0.026 nM
18 | 10.3% | O=C1c2ccccc2C(=O)N1CCCCN1CCN(c2c(F)cccc2F)CC1 | 
19 | -6.3% | O=C1c2ccccc2C(=O)N1CCCCN1CCN(c2ccc(F)cc2)CC1 | 
